Values after ≈ are worked out from the molar mass of the structure shown.
How the values were obtained:
[1] = system: Mycobacterium tuberculosis; test: Antimycobacterial activity against multidrug-resistance Mycobacterium tuberculosis A8 after 28 days by serial dilution method; type: functional; settings: for MIC: Mycobacterium tuberculosis, A8, 672 h
Method in brief: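 Serial dilution in in-house Sula semisynthetic medium, pH 6.5. Compounds added as DMSO solutions at 10 doses, final 0.05–100 µg/mL. Incubation at 37 °C, 7 days for M. abscessus and 28 days for M. tuberculosis strains. MIC taken as the lowest concentration giving visible growth inhibition, confirmed by CFU on drug-free Löwenstein-Jensen medium after further equal incubation. Repeated at least twice.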

[2] = Selectivity index, ratio of IC50 for human MONO-MAC-6 cells to MIC for multidrug-resistance Mycobacterium tuberculosis A8; type: toxicity; settings: read-out: Selectivity Index
[3] = system: Mycobacterium tuberculosis; test: Antimycobacterial activity against INH/RIF/rifabutine/streptomycin/ethambutol/ofloxacin/gentamicin/amikacin-resistance Mycobacterium tuberculosis Praha 131 after 21 days by microbroth dilution method; type: functional; settings: Praha 131, 504 h
Method in brief: (§1)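 Micromethod MIC in Sula semisynthetic medium, pH 6.5. Incubation at 37 °C, read at 14 and 21 days. MIC taken as the lowest concentration giving complete inhibition of mycobacterial growth.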

[4] = system: Mycobacterium tuberculosis; test: Antimycobacterial activity against INH/RIF/rifabutine/streptomycin/ethambutol/ofloxacin/gentamicin/amikacin-resistance Mycobacterium tuberculosis Praha 131 after 14 days by microbroth dilution method; type: functional; settings: Praha 131, 336 h; method in brief: as §1
[5] = Selectivity index, ratio of IC50 for human MONO-MAC-6 cells to MIC for INH/RIF/rifabutine/streptomycin/ethambutol/ofloxacin/gentamicin/amikacin-resistance Mycobacterium tuberculosis Praha 131 after 21 days; type: toxicity; settings: read-out: Selectivity Index
[6] = system: Mycobacterium tuberculosis; test: Antimycobacterial activity against INH/RIF/rifabutine/streptomycin-resistance Mycobacterium tuberculosis 9449/2006 after 14 days by microbroth dilution method; type: functional; settings: 9449/2006, 336 h; method in brief: as §1
[7] = Selectivity index, ratio of IC50 for human MONO-MAC-6 cells to MIC for INH/RIF/rifabutine/streptomycin-resistance Mycobacterium tuberculosis 9449/2006 after 21 days; type: toxicity; settings: read-out: Selectivity Index
[8] = system: Mycobacterium tuberculosis; test: Antimycobacterial activity against INH/RIF/rifabutine/streptomycin-resistance Mycobacterium tuberculosis 9449/2006 after 21 days by microbroth dilution method; type: functional; settings: 9449/2006, 504 h; method in brief: as §1

Row | SMILES | Activity [1] [CFU] | MIC [1] [µM] | selectivity ratio [2] | MIC [3] [µM] | MIC [4] [µM] | selectivity ratio at 504 h [5] | MIC [6] [µM] | selectivity ratio at 504 h [7] | MIC [8] [µM]
1 | O=C(Nc1ccc(Cl)c(Cl)c1)c1cc(Cl)ccc1O | 8 | 1.6 (≈ 0.507 µg/mL) | 2.3 |  |  |  |  |  | 
2 | O=C(O)c1cnc(Cl)cn1 |  | > 633 |  |  |  |  |  |  | 
3 | O=C(Nc1ccc(C(F)(F)F)cc1)c1cc(Cl)ccc1O | 0 | 1.6 (≈ 0.505 µg/mL) |  |  |  |  |  |  | 
4 | CCCNC(=O)Oc1ccc(Cl)cc1C(=O)Nc1ccc(Cl)c(Cl)c1 | 2 | 1.3 (≈ 0.522 µg/mL) | 5.4 | 1 (≈ 0.402 µg/mL) | 1 (≈ 0.402 µg/mL) | 7 | 1 (≈ 0.402 µg/mL) | 7 | 1 (≈ 0.402 µg/mL)
5 | O=C(Nc1ccc(C(F)(F)F)cc1)c1cc(Br)ccc1O | 0 | 2.8 (≈ 1.01 µg/mL) | 2.7 |  |  |  |  |  | 
6 | O=C(c1ccccc1)c1ccc(NC(=O)c2cc(Cl)ccc2O)cc1 | 50 | 14.2 (≈ 5 µg/mL) | 3.4 |  |  |  |  |  | 
7 | O=C(Nc1ccc(Cl)c(Cl)c1)c1cc(Br)ccc1O | 0 | 2.8 (≈ 1.01 µg/mL) | 1.3 |  |  |  |  |  | 
8 | O=C(c1ccccc1)c1ccc(NC(=O)c2cc(Br)ccc2O)cc1 | 1 | 12.7 (≈ 5.03 µg/mL) | 1.7 |  |  |  |  |  | 
9 | O=C(Oc1ccc(Cl)cc1C(=O)Nc1ccc(C(F)(F)F)cc1)c1cnc(Cl)cn1 | 1 | 1.1 (≈ 0.502 µg/mL) | 1 | 1 (≈ 0.456 µg/mL) | 1 (≈ 0.456 µg/mL) | 1.1 | 1 (≈ 0.456 µg/mL) | 0.6 | 2 (≈ 0.912 µg/mL)
10 | O=C(Oc1ccc(Cl)cc1C(=O)Nc1ccc(Cl)c(Cl)c1)c1cnc(Cl)cn1 | 0 | 4.4 (≈ 2.01 µg/mL) | 2.3 | 2 (≈ 0.914 µg/mL) | 1 (≈ 0.457 µg/mL) | 5.1 | 1 (≈ 0.457 µg/mL) | 5.1 | 2 (≈ 0.914 µg/mL)
11 | O=C(Oc1ccc(Br)cc1C(=O)Nc1ccc(C(F)(F)F)cc1)c1cnc(Cl)cn1 | 22 | 2 (≈ 1 µg/mL) | 0.6 | 2 (≈ 1 µg/mL) | 2 (≈ 1 µg/mL) | 0.6 | 1 (≈ 0.501 µg/mL) | 0.6 | 2 (≈ 1 µg/mL)
12 | O=C(Oc1ccc(Br)cc1C(=O)Nc1ccc(Cl)c(Cl)c1)c1cnc(Cl)cn1 | 11 | 2 (≈ 1 µg/mL) | 2.9 |  |  |  |  |  | 
13 | O=C(NCCCl)Oc1ccc(Cl)cc1C(=O)Nc1ccc(C(F)(F)F)cc1 | 0 | 1.2 (≈ 0.505 µg/mL) | 6.3 | 2 (≈ 0.842 µg/mL) | 1 (≈ 0.421 µg/mL) | 3.8 | 0.5 (≈ 0.211 µg/mL) | 7.6 | 1 (≈ 0.421 µg/mL)
14 | O=C(NCCCCl)Oc1ccc(Cl)cc1C(=O)Nc1ccc(C(F)(F)F)cc1 | 0 | 1.2 (≈ 0.522 µg/mL) | 7.3 | 2 (≈ 0.87 µg/mL) | 1 (≈ 0.435 µg/mL) | 4.4 | 1 (≈ 0.435 µg/mL) | 4.4 | 2 (≈ 0.87 µg/mL)
15 | O=C(NCCCl)Oc1ccc(Cl)cc1C(=O)Nc1ccc(Cl)c(Cl)c1 | 0 | 2.4 (≈ 1.01 µg/mL) | 1.9 |  |  |  |  |  | 
16 | O=C(NCCCCl)Oc1ccc(Cl)cc1C(=O)Nc1ccc(Cl)c(Cl)c1 | 1 | 1.2 (≈ 0.523 µg/mL) | 2.1 |  |  |  |  |  | 
17 | O=C(NCCCl)Oc1ccc(Br)cc1C(=O)Nc1ccc(C(F)(F)F)cc1 | 9 | 1.1 (≈ 0.512 µg/mL) | 8.5 | 2 (≈ 0.931 µg/mL) | 1 (≈ 0.466 µg/mL) | 4.7 | 1 (≈ 0.466 µg/mL) | 4.7 | 2 (≈ 0.931 µg/mL)
18 | O=C(NCCCCl)Oc1ccc(Br)cc1C(=O)Nc1ccc(C(F)(F)F)cc1 | 0 | 1 (≈ 0.48 µg/mL) | 5.7 | 2 (≈ 0.959 µg/mL) | 1 (≈ 0.48 µg/mL) | 2.9 | 1 (≈ 0.48 µg/mL) | 2.9 | 2 (≈ 0.959 µg/mL)
19 | O=C(NCCCl)Oc1ccc(Br)cc1C(=O)Nc1ccc(Cl)c(Cl)c1 | 0 | 2.2 (≈ 1.03 µg/mL) | 3.1 | 2 (≈ 0.933 µg/mL) | 1 (≈ 0.467 µg/mL) | 3.5 | 1 (≈ 0.467 µg/mL) | 3.5 | 2 (≈ 0.933 µg/mL)
20 | O=C(NCCCCl)Oc1ccc(Br)cc1C(=O)Nc1ccc(Cl)c(Cl)c1 | 2 | 1 (≈ 0.481 µg/mL) | 9.5 | 1 (≈ 0.481 µg/mL) | 1 (≈ 0.481 µg/mL) | 9.5 | 1 (≈ 0.481 µg/mL) | 4.8 | 2 (≈ 0.961 µg/mL)
21 | O=C(NCCCl)Oc1ccc(Cl)cc1C(=O)Nc1ccc(C(=O)c2ccccc2)cc1 | 21 | 10.9 (≈ 4.98 µg/mL) | 3.5 |  |  |  |  |  | 
22 | O=C(NCCCCl)Oc1ccc(Cl)cc1C(=O)Nc1ccc(C(=O)c2ccccc2)cc1 | 0 | 21.3 (≈ 10 µg/mL) | 0.8 |  |  |  |  |  | 
23 | CCCNC(=O)Oc1ccc(Cl)cc1C(=O)Nc1ccc(C(=O)c2ccccc2)cc1 | 6 | 11.5 (≈ 5.02 µg/mL) | 1.6 |  |  |  |  |  | 
24 | O=C(NCCCl)Oc1ccc(Br)cc1C(=O)Nc1ccc(C(=O)c2ccccc2)cc1 | 0 | 20 (≈ 10 µg/mL) | 1.2 |  |  |  |  |  | 
25 | O=C(NCCCCl)Oc1ccc(Br)cc1C(=O)Nc1ccc(C(=O)c2ccccc2)cc1 | 1 | 1.9 (≈ 0.98 µg/mL) | 6.6 |  |  |  |  |  | 
26 | O=C(Oc1ccc(Cl)cc1C(=O)Nc1ccc(C(F)(F)F)cc1)c1cnccn1 |  |  |  | 1 (≈ 0.422 µg/mL) |  |  |  |  | 0.5 (≈ 0.211 µg/mL)
27 | O=C(Oc1ccc(Cl)cc1C(=O)Nc1ccc(Cl)c(Cl)c1)c1cnccn1 |  |  |  | 0.125 (≈ 0.0528 µg/mL) |  |  |  |  | 0.25 (≈ 0.106 µg/mL)
28 | O=C(Oc1ccc(Br)cc1C(=O)Nc1ccc(C(F)(F)F)cc1)c1cnccn1 |  |  |  | 0.5 (≈ 0.233 µg/mL) |  |  |  |  | 0.5 (≈ 0.233 µg/mL)
29 | NNC(=O)c1ccncc1 [ISONIAZID] | 12 | 7.3 (≈ 1 µg/mL) |  |  |  |  |  |  | 

From ChEMBL document CHEMBL3612041, “Combating highly resistant emerging pathogen Mycobacterium abscessus and Mycobacterium tuberculosis with novel salicylanilide esters and carbamates” (Eur J Med Chem, 2015)
